Data on 22 compounds can be found in ChEMBL document CHEMBL1155055, “Novel aminopeptidase N inhibitors derived from 1,3,4-thiadiazole scaffold” (Bioorg Med Chem, 2008).

The structures appear in SMILES notation. Activity calls are given as the source filed them. The rule behind the calls is not given here.

One test addresses T1, Aminopeptidase N (Sus scrofa, UniProt P15145).
T1 sequence (P15145 whole entry): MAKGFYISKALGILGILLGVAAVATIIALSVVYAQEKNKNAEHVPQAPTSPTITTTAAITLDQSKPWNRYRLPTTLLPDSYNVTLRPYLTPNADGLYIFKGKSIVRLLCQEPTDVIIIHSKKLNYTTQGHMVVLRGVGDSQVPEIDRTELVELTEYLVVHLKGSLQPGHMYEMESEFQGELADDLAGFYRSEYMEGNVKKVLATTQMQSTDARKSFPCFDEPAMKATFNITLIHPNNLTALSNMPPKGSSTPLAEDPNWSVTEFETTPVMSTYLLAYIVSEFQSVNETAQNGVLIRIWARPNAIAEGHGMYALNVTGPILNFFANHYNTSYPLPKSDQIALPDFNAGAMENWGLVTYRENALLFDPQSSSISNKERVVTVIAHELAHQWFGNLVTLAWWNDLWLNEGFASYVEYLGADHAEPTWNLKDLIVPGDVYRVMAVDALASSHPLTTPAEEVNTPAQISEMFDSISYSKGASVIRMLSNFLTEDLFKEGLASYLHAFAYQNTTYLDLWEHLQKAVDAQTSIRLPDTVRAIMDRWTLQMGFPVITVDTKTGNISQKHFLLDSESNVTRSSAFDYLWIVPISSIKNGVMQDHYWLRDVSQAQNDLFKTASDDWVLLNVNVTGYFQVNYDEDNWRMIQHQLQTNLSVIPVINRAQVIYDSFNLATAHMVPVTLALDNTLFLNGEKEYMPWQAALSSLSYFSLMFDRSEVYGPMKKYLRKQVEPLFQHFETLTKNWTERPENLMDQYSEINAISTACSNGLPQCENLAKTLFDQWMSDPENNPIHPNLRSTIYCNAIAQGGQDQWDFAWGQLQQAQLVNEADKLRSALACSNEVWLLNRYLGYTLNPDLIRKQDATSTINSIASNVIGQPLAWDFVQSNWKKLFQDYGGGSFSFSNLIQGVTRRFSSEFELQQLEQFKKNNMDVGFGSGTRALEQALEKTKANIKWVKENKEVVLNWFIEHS
Briefly: Inhibition of pig kidney microsomes aminopeptidase N.

The target in test [1] is 72 kDa type IV collagenase (Homo sapiens, UniProt P08253). Description: Inhibition of MMP2. Summed up: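 Gelatinase (MMP-2), substrate and inhibitor in 50 mmol/L sodium borate pH 8.5, 30 min at 37 °C; then 0.03% TNBS added, further 20 min incubation; absorbance read at 450 nm.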

Compound `COc1ccc(-c2nnc(NC(=O)[C@@H](C)NC(=O)/C=C/c3ccc(O)cc3)s2)cc1` gave a half-inhibitory concentration (IC50) against Aminopeptidase N of 68.8 µM. Also, the result in test [1] was inactive.

In the case of `C[C@@H](NC(=O)/C=C/c1ccccc1)C(=O)Nc1nnc(-c2ccccc2)s1`, inhibition against Aminopeptidase N was half-maximal at 216 µM (IC50). Moreover, the outcome in test [1] was inactive.

For the compound `C[C@@H](NC(=O)/C=C/c1ccc(O)cc1)C(=O)Nc1nnc(-c2ccc(Br)cc2)s1`, the IC50 against Aminopeptidase N was found to be 35.3 µM. Also, the outcome in test [1] was inactive.

`CC(C)C[C@H](NC(=O)[C@@H](O)[C@H](N)Cc1ccccc1)C(=O)O` [UBENIMEX] displayed an IC50 in test [1] of 9.5 µM.

For `C[C@@H](NC(=O)/C=C/c1ccccc1)C(=O)Nc1nnc(-c2ccc([N+](=O)[O-])cc2)s1`, the 50% inhibitory concentration (IC50) on Aminopeptidase N amounted to 84.7 µM. In test [1], the result was inactive.

For `C[C@@H](NC(=O)/C=C/c1ccccc1)C(=O)Nc1nnc(-c2ccc(Cl)cc2)s1`, on Aminopeptidase N, the IC50 stood at 153 µM. Moreover, in test [1], the result was inactive.

Consider `COc1ccc(/C=C/C(=O)N[C@H](C)C(=O)Nc2nnc(-c3ccc([N+](=O)[O-])cc3)s2)cc1`, for which the half-inhibitory concentration (IC50) is 44.6 µM against Aminopeptidase N and 297 µM in test [1].

For the compound `C[C@@H](NC(=O)/C=C/c1ccc(O)cc1)C(=O)Nc1nnc(-c2ccccc2)s1`, at Aminopeptidase N, the IC50 was determined as 124 µM. Besides, the outcome in test [1] was inactive.

The compound `C[C@@H](NC(=O)/C=C/c1ccc(O)cc1)C(=O)Nc1nnc(-c2ccc(Cl)cc2)s1` yielded an IC50 against Aminopeptidase N of 105 µM. Besides, the result in test [1] was inactive.

The compound `C[C@@H](NC(=O)/C=C/c1ccccc1)C(=O)Nc1nnc(-c2ccc(Br)cc2)s1` had a 50% inhibitory concentration (IC50) against Aminopeptidase N of 115 µM. The result in test [1] was inactive.

The compound `Cc1ccc(-c2nnc(NC(=O)[C@@H](C)NC(=O)/C=C/c3ccc(O)cc3)s2)cc1` yielded a half-maximal inhibitory concentration (IC50) on Aminopeptidase N of 127 µM. Moreover, the result in test [1] was inactive.

In turn, `COc1ccc(/C=C/C(=O)N[C@H](C)C(=O)Nc2nnc(-c3ccc(OC)cc3)s2)cc1` gave an IC50 against Aminopeptidase N of 78.5 µM. Besides, the result in test [1] was inactive.

`C[C@@H](NC(=O)/C=C/c1ccc(O)cc1)C(=O)Nc1nnc(-c2ccc([N+](=O)[O-])cc2)s1` yielded an IC50 against Aminopeptidase N of 54.1 µM. For the same compound, the outcome in test [1] was inactive.

On to `Cc1ccc(-c2nnc(NC(=O)[C@@H](C)NC(=O)/C=C/c3ccccc3)s2)cc1`, for which, on Aminopeptidase N, the IC50 was 206 µM. Also, in test [1], the outcome was inactive.

Take `COc1ccc(-c2nnc(NC(=O)[C@@H](C)NC(=O)/C=C/c3ccccc3)s2)cc1`: the half-inhibitory concentration (IC50) against Aminopeptidase N amounted to 31.4 µM. In addition, in test [1], the result was inactive.

In turn, `COc1ccc(/C=C/C(=O)N[C@H](C)C(=O)Nc2nnc(-c3ccc(Br)cc3)s2)cc1` gave an IC50 against Aminopeptidase N of 108 µM. Also, the outcome in test [1] was inactive.

Compound `COc1ccc(/C=C/C(=O)N[C@H](C)C(=O)Nc2nnc(-c3ccc(F)cc3)s2)cc1` displayed a half-maximal inhibitory concentration (IC50) against Aminopeptidase N of 90.7 µM. In addition, the outcome in test [1] was inactive.

Take `C[C@@H](NC(=O)/C=C/c1ccccc1)C(=O)Nc1nnc(-c2ccc(F)cc2)s1`: on Aminopeptidase N, half-maximal inhibition (IC50) was put at 183 µM. For the same compound, in test [1], the outcome was inactive.

On to `COc1ccc(/C=C/C(=O)N[C@H](C)C(=O)Nc2nnc(-c3ccc(C)cc3)s2)cc1`, for which, on Aminopeptidase N, the IC50 was 141 µM. Moreover, the result in test [1] was inactive.

At Aminopeptidase N, `C[C@@H](NC(=O)/C=C/c1ccc(O)cc1)C(=O)Nc1nnc(-c2ccc(F)cc2)s1` registered an IC50 of 115 µM. In addition, the result in test [1] was inactive.

Regarding `COc1ccc(/C=C/C(=O)N[C@H](C)C(=O)Nc2nnc(-c3ccccc3)s2)cc1`, half-maximal inhibition against Aminopeptidase N (IC50) was put at 131 µM. In test [1], the outcome was inactive.

As for `COc1ccc(/C=C/C(=O)N[C@H](C)C(=O)Nc2nnc(-c3ccc(Cl)cc3)s2)cc1`, the IC50 against Aminopeptidase N stood at 135 µM. Further, the result in test [1] was inactive.
